# Compound activity as filed in PubChem BioAssay.
# Hsp70 activator – switches on Hsp70 transcription; HeLa Hsp70 promoter luciferase reporter, luminescence; scaled: vehicle 0, proteasome-inhibitor control 100%; activation, % at 10 µM; 200,000 compounds, 0.04% hits; AID 1203;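 active means activation above the mean across all tested compounds plus 3 SD, cutoff set per campaign, cut at about 5.5% in these data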;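 further: 100% = MG132 at 30 µM as the positive control and 0% = DMSO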
# MT stabilize HCS – microtubule stabilizers in HeLa cells | AID 2205 | % tubulin-high responders, % at 10 µM | HeLa tubulin immunostaining HCS, 24 h; share of cells brighter than vehicle mean+2SD | 200,000 compounds, 0.83% hits;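 active means plate Z-score above 3 for both tubulin-high and condensed-nucleus cell shares, with cell loss under 80%, at 10 µM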;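 further: anti alpha tubulin signal scored within the nucleus-defined area of each cell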
# Dynein transport – dynein cargo transport inhibition; 3617.4 mouse cells, GR-EGFP nuclear translocation imaging; test concentration mostly 20 µM; stimulated with dexamethasone, 1 µM; active compounds read low; z-score, hits read low; 220,000 compounds, 0.47% hits;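 active means plate z-score of nuclear minus cytoplasmic receptor signal below a set negative limit, without overly bright fluorescence or cell loss, cut at about -3.5 in these data, passing the limit was not always enough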;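 further: z-score of nuclear minus cytoplasmic ring GR-EGFP intensity difference per well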
#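 medium = tetracycline-free induction medium containing charcoal-stripped FBS | probe or stimulus = dexamethasone, 1.0 µM final | timing = 48 h induction, then 1 h compound, then 30 min agonist, 37 °C | detection = automated 10x imaging of fixed Hoechst-stained cells | read-out basis = nuclear versus cytoplasmic GR-EGFP signal, averaged per well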
# b-catenin transl – beta-catenin nuclear translocation modulation; HeLa beta-catenin nuclear translocation, immunofluorescence imaging; nuclear translocation activity, % at 5 µM; 190,000 compounds, 0.3% hits; AID 1665;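 active means nuclear translocation activity above 50% at 5 µM, with a well cell count of 50 or more; inconclusive means wells under 50 cells across six images, flagged as toxic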;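 further: per-cell ratio of nuclear to cytoplasmic median beta-catenin stain intensity; plate controls were DMSO negative control for no effect and GSK-3 inhibitor IX positive control for full effect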
#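 System: HeLa cells, endogenous beta-catenin; compound dosing: 5 µM primary single dose, 0.1% DMSO, 0.02–20 µM confirmation series; incubation: 24 h compound exposure at 37°C, 5% CO2; signal: beta-catenin immunofluorescence imaging with DAPI; evaluation: % activation, nuclear-to-cytoplasmic median beta-catenin signal ratio per cell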
# Autophagy HCS – alters autophagy in cells; MEF GFP-LC3 puncta imaging; test concentration mostly 10 µM; calls only at 10 µM (by protocol); 190,000 compounds, 0.98% hits; AID 463193;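 active means percentage of spot-positive cells more than 3 SD above its plate mean, without a fluorescence outlier flag or 80% toxicity; inconclusive means no clear call, values can overlap the other calls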;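 further: spot-positive cell cutoff set from DMSO-treated cells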
# Dynein inh conf – dynein cargo transport inhibition, confirmation; 1,000 compounds, 69% hits; 3617.4 GR-EGFP nuclear translocation imaging, dexamethasone-induced; shares compounds with Dynein transport; calls only at 20 µM;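 active means inhibition of receptor movement into the nucleus at or above a set limit in both runs, with normal cell brightness and cell count; inconclusive means limit reached in only one run, brightness and count normal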;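 further: dexamethasone at 1 µM final in well for 30 min; nuclear minus cytoplasmic GR-EGFP mean intensity difference in channel 2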
# Active calls of the source: *; i = inactive; ? = inconclusive; · = no result given; + = active, no number. Rows were chosen to be rich in hits. Some 2.1% of all compounds tested hit in one or more screens of this group.
SMILES,Hsp70 activator,MT stabilize HCS,Dynein transport,b-catenin transl,Autophagy HCS,Dynein inh conf
Cc1cc(C)c(NC(=O)CSc2ccc(-c3cccnc3)nn2)c(C)c1,-0.1,2.8,-1.01,-0.7,i,·
COc1ccc(N2CCN(C(=O)Cn3cnc4c(cnn4-c4ccccc4)c3=O)CC2)cc1,-0.3,1.8,1.54,-1.2,i,·
Cc1ccc(NC(=O)NCCCl)cc1S(=O)(=O)N1CCOCC1,·,·,-0.33,0.7,·,·
O=C(Cc1ccc(Cl)cc1)c1c[nH]c(C(=O)NCCCN2CCOCC2)c1,0.0,2.1,-0.53,0.5,i,·
Cc1nn(Cc2ccccc2)c(C)c1NC(=O)c1cc2nc(-c3ccco3)cc(C(F)(F)F)n2n1,0.2,5.0,-0.575,-2.4,i,·
O=c1cc(-c2c(F)c(F)c(F)c(F)c2F)oc2c(F)c(F)c(F)c(F)c12,-0.1,2.3,-8.24*,-4.6,i,+
Cc1nc([N+](=O)[O-])c(Br)n1CC(=O)c1ccc(Br)cc1,-0.3,2.0,-4.25*,·,i,+
O=C(CN1CCN(c2ccccc2)CC1)Nc1cccc([N+](=O)[O-])c1,-0.2,1.7,-0.94,1.0,i,·
Cc1cccc(NC(=O)CN2C(=O)N/C(=C/c3ccc(C)s3)C2=O)c1,-0.1,3.6,-4.5,-1.1,i,?
COc1ccc(NC(=O)CN(c2cc(C)cc(C)c2)S(=O)(=O)c2c(C)noc2C)cc1OC,-0.2,6.2,-0.927,0.4,i,·
CCNc1ccc2noc3c2c1C(=O)c1ccccc1-3,0.0,4.6,-0.0851,-6.6,i,·
COC(=O)c1ccc(-n2c(C)cc(C(=O)CCl)c2C)cc1,-0.2,12.6,-5.05*,0.0,i,+
COc1cccc(CN(C(=O)Cn2nnc(-c3ccccc3F)n2)C(C(=O)NC(C)(C)C)c2ccncc2)c1 (stereo not drawn),-0.1,1.7,-0.304,0.2,i,·
O=C(Cc1ccccc1)Nc1cccc(N2C(=O)C=CC2=O)c1,0.0,1.7,-4.71*,-1.5,i,+
O=C(O)c1ccc(NC2=C/C(=N/S(=O)(=O)c3ccccc3)c3ccccc3C2=O)cc1,-0.1,1.7,-4.23*,-1.5,i,+
CO/N=C/C(=N\Nc1ccc(OC)cc1)C(=O)c1ccc(F)cc1,-0.3,2.5,-0.0429,3.5,i,·
N/C(=C\C(=O)c1cc(Cl)ccc1O)C(Cl)(Cl)Cl,·,·,-5.01*,0.4,·,+
COC(=O)C1=C(C)N(CCC2=CCCCC2)C(=O)C1,-0.2,1.4,-4.13*,·,i,i
O=C(/C=C/c1ccccc1)/C=C/c1ccccc1,0.1,3.5,-7.02*,-2.2,i,+
COc1ccc(C2=CC(c3ccc(OC)c(OC)c3)n3nnnc3N2)c(OC)c1 (stereo not drawn),-0.3,3.0,-0.786,0.8,i,·
O=C(Nc1ccccc1)C1=C(c2ccccc2)S(=O)(=O)CCS1(=O)=O,-0.1,1.6,-4.55*,3.1,i,i
O=C(Nc1ccc(Cl)c(Cl)c1)N1N=CCC1c1ccccc1 (stereo not drawn),-0.5,2.9,0.636,1.5,i,·
COc1ccc(C)cc1NC(=O)CNC(C)C(=O)Nc1cc(Cl)ccc1Cl (stereo not drawn),0.1,4.4,0.354,-5.0,i,·
C=C(C)Cn1c(=O)c(NC(=O)c2ccccc2)c2n(c1=S)CCC2,-0.4,1.2,-0.478,-0.7,i,·
O=C(Nc1ccccc1)C1=C(O)CC(c2ccoc2)CC1=Nc1ccccc1 (stereo not drawn),0.1,4.5,-4.18*,0.2,i,i
SMILES,Hsp70 activator,MT stabilize HCS,Dynein transport,b-catenin transl,Autophagy HCS,Dynein inh conf
CCCNC(=O)c1nnsc1S(=O)(=O)c1ccc(Cl)cc1,-0.1,3.7,-4.2*,-1.6,i,+
COC(C/C=C/C(=O)COCc1ccccc1)OC,·,·,-5.71*,0.5,·,+
C=CCc1c(C)nc(N2CCSCC2)[nH]c1=O,·,·,-0.0397,-0.7,·,·
Cc1[nH]c2ccccc2c1C(O)CN1CCC2(CC1)OCCO2 (stereo not drawn),·,·,0.106,0.0,·,·
Cc1nc(C)c(C(=O)O)s1,·,·,-1.55,-0.8,·,·
CCOC(=O)c1c(-c2ccc(C)o2)csc1NC(=O)CSc1nncs1,-0.3,1.8,-3.98*,-1.3,i,i
COc1ccc(OCc2n(CC(=O)OC3CC(C)CCC3C(C)C)c3ccccc3[n+]2C)cc1 (stereo not drawn),·,·,2.34,17.7,·,·
Cc1ccc(N/C=C(\C#N)S(=O)(=O)c2ccccc2)cc1,-0.2,5.0,0.638,2.8,i,·
CCn1c(Cl)c(C=O)s/c1=N\S(=O)(=O)c1ccccc1,·,·,-7.03*,-0.9,·,+
O=C(CCl)N(Cc1ccccc1)c1ccccc1,-0.2,2.4,-5.28*,5.2,i,+
O=C1c2ccccc2-c2onc3ccc(NCc4ccco4)c1c23,-0.4,8.1,-6.64,1.7,i,i
O=C1C=CC(=O)N1c1ccc(O)cc1,·,·,-4.05,1.0,·,i
Cc1cc(Cl)cc(Cl)c1CNc1c([N+](=O)[O-])c(=O)oc2ccccc12,-0.2,2.5,-0.246,·,i,·
COC(=O)c1cn(NC(=O)c2cc([N+](=O)[O-])ccc2F)c(=O)c2ccccc12,0.0,3.5,-3.9*,2.7,i,+
Cn1cccc1Cc1nnc(SCC(=O)Nc2ccc(F)cc2)n1-c1ccc(F)cc1,-0.3,5.4,-0.678,0.8,·,·
O=C(NCc1cccnc1)/C(=C/c1ccc(-c2cccc(Cl)c2)o1)S(=O)(=O)c1ccccc1,0.3,25.6*,-3.85*,54.8*,i,+
CCOC(=O)/C(=C\C=C1/Sc2cc(OCC)c(OCC)cc2N1CC)C(C)=O,0.0,80.3,-3.65,11.5,+,i
CCOC(=O)c1c(C)oc2c1c(CN1CCN(C(=O)OCC)CC1)c(O)c1ccccc12,0.2,5.2,-1.61,-1.3,i,·
CNC(=O)c1nn(-c2ccc(Cl)cc2)ccc1=O,-0.2,1.3,-1,3.6,i,·
Cc1cc(NC(=O)c2coc(=O)c(Br)c2)ccc1C(C)C,·,·,-5.41*,-0.8,·,+
Cc1ccc(C(=O)/C=C\C(=O)c2ccc(C)cc2)cc1,-0.1,1.7,-7.16*,-0.6,+,+
Cc1ccc(CNC(=O)C2CC3Cn4c(nc5cc(Cl)c(Cl)cc54)C3N2C)o1 (stereo not drawn),·,·,-0.931,-0.7,·,·
N#CC(C#N)=C1C=C2C=C(N3CCCCC3)CCC2CC1 (stereo not drawn),-0.3,4.2,-7.32*,-0.7,?,+
CCOC(=O)c1cc(-c2ccc(/C=C3/C(=O)NC(=O)C(C#N)=C3C)o2)ccc1Cl,-0.2,2.3,-3.58*,·,i,+
CCC(CC)NC(=O)Nc1cccc(C)c1C,-0.2,1.8,-0.514,1.9,i,·
COC(=O)c1c(C)oc2ccc(N(C(=O)Oc3ccccc3)S(=O)(=O)c3ccc(Cl)c([N+](=O)[O-])c3)cc12,-0.4,2.5,-0.421,-1.4,i,·
CCC(C)(C)c1ccc(OCCCC[n+]2cccc(C)c2C)c(C(C)(C)CC)c1,·,·,-5.23*,32.3,·,i
